# What was measured:
# [1] = target: T1, ATP-dependent translocase ABCB1 (Homo sapiens, UniProt P08183); test: Inhibition of P-glycoprotein-mediated multidrug resistance in human doxorubicin-resistant K562 cells assessed as drug level causing 50% increase in nuclear concentration of pirarubicin by spectrofluorimetry; format: cell-based; details: read-out: INH
# Procedure, shortened: (§1)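 Pirarubicin uptake was measured in doxorubicin-resistant K562/DOX cells, which overexpress only Pgp, by continuous spectrofluorometry (excitation 480 nm, emission 590 nm) after incubation. R is the fold increase in nuclear pirarubicin with inhibitor, from 0 (no inhibitor) to 1 (equal to sensitive cells). Rmax is the maximal attainable R. Reported concentrations are those giving R = 0.2 or R = 0.5.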
# [2] = target: T1, ATP-dependent translocase ABCB1; test: Inhibition of P-glycoprotein-mediated multidrug resistance in human doxorubicin-resistant K562 cells assessed as maximal increase in nuclear concentration of pirarubicin by spectrofluorimetry relative to sensitive K562 cells; format: cell-based; procedure, shortened: as §1
# K562 [3] = test: Growth inhibition in doxorubicin-resistant human K562 cells overexpressing Pgp at 3 uM after 72 hrs by MTT assay; format: functional; details: K562, 72 h, read-out: GI
# K562 [4] = test: Growth inhibition in human K562 cells at 1 uM after 72 hrs by MTT assay; format: functional; details: K562, 72 h, read-out: GI
# K562 [5] = test: Growth inhibition in doxorubicin-resistant human K562 cells overexpressing Pgp at 1 uM after 72 hrs by MTT assay; format: functional; details: K562, 72 h, read-out: GI
# K562 [6] = test: Growth inhibition in human K562 cells at 3 uM after 72 hrs by MTT assay; format: functional; details: K562, 72 h, read-out: GI
# [7] = target: T1, ATP-dependent translocase ABCB1; test: Inhibition of P-glycoprotein-mediated multidrug resistance in human doxorubicin-resistant K562 cells assessed as drug level causing 20% increase in nuclear concentration of pirarubicin by spectrofluorimetry; format: cell-based; procedure, shortened: as §1
# T1 sequence (P08183 whole entry): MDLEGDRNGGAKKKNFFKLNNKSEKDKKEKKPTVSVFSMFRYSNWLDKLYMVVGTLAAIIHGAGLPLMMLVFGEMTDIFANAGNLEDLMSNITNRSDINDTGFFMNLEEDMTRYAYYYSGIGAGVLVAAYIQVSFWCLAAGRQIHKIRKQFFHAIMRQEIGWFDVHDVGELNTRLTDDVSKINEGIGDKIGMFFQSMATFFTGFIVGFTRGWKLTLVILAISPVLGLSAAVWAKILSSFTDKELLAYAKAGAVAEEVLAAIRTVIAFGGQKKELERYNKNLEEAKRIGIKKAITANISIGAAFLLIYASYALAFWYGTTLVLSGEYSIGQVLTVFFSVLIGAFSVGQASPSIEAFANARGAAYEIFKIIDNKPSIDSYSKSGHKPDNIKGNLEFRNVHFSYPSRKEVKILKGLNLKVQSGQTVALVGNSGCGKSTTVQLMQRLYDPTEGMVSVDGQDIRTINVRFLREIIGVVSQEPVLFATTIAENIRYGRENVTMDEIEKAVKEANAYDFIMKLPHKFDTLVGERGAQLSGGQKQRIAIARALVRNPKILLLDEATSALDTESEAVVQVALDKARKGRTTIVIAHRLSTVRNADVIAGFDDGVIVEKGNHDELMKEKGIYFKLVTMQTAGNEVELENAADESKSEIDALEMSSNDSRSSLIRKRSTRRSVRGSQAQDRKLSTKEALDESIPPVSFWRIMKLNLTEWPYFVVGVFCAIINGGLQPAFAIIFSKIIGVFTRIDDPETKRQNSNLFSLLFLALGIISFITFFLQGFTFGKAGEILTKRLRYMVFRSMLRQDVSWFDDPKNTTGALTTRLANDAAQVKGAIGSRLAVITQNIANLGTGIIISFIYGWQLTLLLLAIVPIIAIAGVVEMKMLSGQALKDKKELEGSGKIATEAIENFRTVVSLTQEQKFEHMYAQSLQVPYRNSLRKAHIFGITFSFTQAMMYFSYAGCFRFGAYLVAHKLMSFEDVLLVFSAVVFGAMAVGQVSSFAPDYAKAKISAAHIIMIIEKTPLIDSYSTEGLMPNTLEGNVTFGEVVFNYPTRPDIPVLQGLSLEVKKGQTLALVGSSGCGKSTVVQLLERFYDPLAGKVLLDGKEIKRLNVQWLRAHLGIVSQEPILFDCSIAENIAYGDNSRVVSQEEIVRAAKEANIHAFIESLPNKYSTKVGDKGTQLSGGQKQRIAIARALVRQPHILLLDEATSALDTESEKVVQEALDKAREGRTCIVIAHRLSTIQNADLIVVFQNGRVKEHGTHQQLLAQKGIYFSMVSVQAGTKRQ
IC50 [1] [nM],fold change (FC) [2],INH [7] [µM],SMILES,inhibition of growth at 3 µM (K562 [3]) [%],inhibition of growth at 1 µM (K562 [4]) [%],inhibition of growth at 1 µM (K562 [5]) [%],inhibition of growth at 3 µM (K562 [6]) [%]
3700,0.63,–,COc1cc2c(cc1OC)CN(CCC(=O)OCCCN(C)CCCOC(=O)/C=C/c1cc(OC)c(OC)c(OC)c1)CC2,–,–,–,–
–,0.4,0.36,COc1cc(/C=C/C(=O)OCCCCCN(C)CCCCCOC(=O)/C=C/c2ccc(-c3ccccc3)cc2)cc(OC)c1OC,–,–,–,–
400,0.5,–,COc1ccc(C(C(=O)OCCCCCN(C)CCCCCOC(=O)/C=C/c2cc(OC)c(OC)c(OC)c2)c2ccc(OC)cc2)cc1,–,–,–,–
640,0.7,–,COc1ccc(/C=C/C(=O)OCCCCCN(C)CCCCCOC(=O)c2cc(OC)c(OC)c(OC)c2)cc1OC,–,–,–,–
170,1,–,COc1ccc(/C=C/C(=O)OCCCCCN(C)CCCCCOC(=O)c2c3ccccc3cc3ccccc23)cc1OC,≤ 10,≤ 10,≤ 10,≤ 10
–,0.5,1.4,COc1ccc(/C=C/C(=O)OCCCN(C)CCCOC(=O)/C=C/c2cc(OC)c(OC)c(OC)c2)cc1OC,–,–,–,–
–,0.34,0.7,COc1ccc(/C=C/C(=O)OCCCN(C)CCCOC(=O)c2cc(OC)c(OC)c(OC)c2)cc1OC,–,–,–,–

# Further lines, the molecule ahead of its results:
SMILES,IC50 [1] [nM],fold change (FC) [2],INH [7] [µM],inhibition of growth at 3 µM (K562 [3]) [%],inhibition of growth at 1 µM (K562 [4]) [%],inhibition of growth at 1 µM (K562 [5]) [%],inhibition of growth at 3 µM (K562 [6]) [%]
COc1cc(/C=C/C(=O)OCCCNCCCOC(=O)/C=C/c2c3ccccc3cc3ccccc23)cc(OC)c1OC,800,0.92,–,–,–,–,–
COc1cc(/C=C/C(=O)OCCCN(C)CCCOC(=O)/C=C/c2c3ccccc3cc3ccccc23)cc(OC)c1OC,250,0.93,–,–,–,–,–
COc1cc(/C=C/C(=O)OCCCN(C)CCCOC(=O)C=C(c2ccccc2)c2ccccc2)cc(OC)c1OC,160,0.66,–,20,20,≤ 10,20
COc1cc(/C=C/C(=O)OCCCN(C)CCCOC(=O)/C=C/c2ccc(-c3ccccc3)cc2)cc(OC)c1OC,240,0.85,–,≤ 10,≤ 10,≤ 10,≤ 10
COc1ccc(C(C(=O)OCCCN(C)CCCOC(=O)/C=C/c2cc(OC)c(OC)c(OC)c2)c2ccc(OC)cc2)cc1,80,0.79,–,≤ 10,≤ 10,≤ 10,≤ 10
COc1cc(/C=C/C(=O)OCCCN(C)CCCOC(=O)CN2C(=O)C3C4c5ccccc5C(c5ccccc54)C3C2=O)cc(OC)c1OC (centres undefined),230,0.73,–,–,–,–,–
COc1cc(/C=C/C(=O)OCCCN(C)CCCOC(=O)CCN2C(=O)C3C4c5ccccc5C(c5ccccc54)C3C2=O)cc(OC)c1OC (centres undefined),390,0.63,–,–,–,–,–
COc1cc(/C=C/C(=O)OCCCCCN(C)CCCCCOC(=O)C=C(c2ccccc2)c2ccccc2)cc(OC)c1OC,–,0.28,0.5,–,–,–,–
COc1cc(/C=C/C(=O)OCCCN(C)CCCOC(=O)c2ccc(-c3ccccc3)cc2)cc(OC)c1OC,220,0.77,–,–,–,–,–
COc1ccc(C(C#N)(CCCNCc2c3ccccc3cc3ccccc23)C(C)C)cc1OC (centres undefined),50,0.7,–,–,–,–,–
COc1ccc(/C=C/C(=O)OCCCN(C)CCCOC(=O)c2c3ccccc3cc3ccccc23)cc1OC,190,0.57,–,–,–,–,–
COc1ccc(/C=C/C(=O)OCCCN(C)CCCOC(=O)c2c3ccccc3c(Cl)c3ccccc23)cc1OC,410,0.98,–,–,–,–,–
COc1cc(/C=C/C(=O)OCCCN(C)CCCOC(=O)C(c2ccccc2)c2ccccc2)cc(OC)c1OC,260,0.77,–,≤ 10,≤ 10,≤ 10,≤ 10
COc1ccc(CCN(C)CCCC(C#N)(c2ccc(OC)c(OC)c2)C(C)C)cc1OC (centres undefined) [VERAPAMIL],–,–,–,≤ 10,≤ 10,≤ 10,≤ 10

# From ChEMBL document CHEMBL1154908, “Structure-activity relationships studies in a series of N,N-bis(alkanol)amine aryl esters as P-glycoprotein (Pgp) dependent multidrug resistance (MDR) inhibitors” (J Med Chem, 2010)
